Values belong to the molecule of their own block, whether it stands above or below them. Active and inactive are the calls of the source.
Assays:
[1] = (§1) Inhibition of human TERT promoter activity expressed in human HeLa cells after 24 hrs by luciferase reporter gene assay; assay type: cell-based
Method in brief: (§2)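 HeLa cells co-transfected with hTERT promoter–luciferase (P-3996) or pGL2 vector plus pCMV-β-gal. Replated at 5×10^3/well, then treated 24 h in DMEM with 3% FBS at 1–16 µM. Luciferase normalized to β-galactosidase and expressed as fold of 0.1% DMSO control. Three repeats.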

HeLa [2] = assay: Antiproliferative activity against human HeLa cells at 5 uM by MTT assay; assay type: functional, cell-based; settings: TDE = time-dependent effect
Method in brief: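 HeLa cells seeded 5,000/well in triplicate, exposed to 5 µM for 24 or 48 h. MTT added at 0.5 mg/ml final for 4 h at 37 °C in the dark. Formazan dissolved in DMSO and read at 570 nm. Three independent experiments.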

L02 = assay: Antiproliferative activity against human LO2 cells at 1 to 16 uM after 48 hrs by MTT assay; assay type: cell-based; settings: l02, 48 h
Method in brief: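 L02 cells given 1, 2, 4, 8 and 16 µM for 48 h. Seeded 5,000/well in triplicate. MTT 0.5 mg/ml final, 4 h at 37 °C in the dark, DMSO solubilization, absorbance at 570 nm. Three independent experiments. IC50 from probit regression of relative absorbance.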

HeLa [3] = assay: Inhibition of TERT promoter activity in human HeLa cells assessed as decrease in relative length of telomeres treated up to 22 generations by Q-PCR analysis; assay type: cell-based
Method in brief: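 HeLa cells cultured with compound or DMSO for 22 generations. Telomere length measured by qPCR as telomere/36B4 single-copy gene (T/S) ratio relative to a reference DNA. Samples run in duplicate, threshold 0.5.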

HeLa [4] = assay: Inhibition of colony formation in human HeLa cells at 5 uM after 3 weeks; assay type: functional, cell-based
Method in brief: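 HeLa cells treated with 5 µM and grown 3 weeks. Colonies photographed and colony-formation efficiency quantified.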

HeLa [5] = assay: Induction of apoptosis in human HeLa cells assessed as chromatin condensation at 5 uM after 48 hrs by DAPI staining-based fluorescence microscopic analysis; assay type: functional, cell-based
Method in brief: (§3)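 Cells fixed in 5% paraformaldehyde and permeabilized with 0.1% Triton X-100 in PBS. Stained 10 min with DAPI (1 µg/mL) and examined by fluorescence microscopy. Nuclei with chromatin condensation and fragmentation scored apoptotic.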

HeLa [6] = assay: Induction of apoptosis in human HeLa cells assessed as cell shrinkage at 5 uM after 48 hrs by DAPI staining-based fluorescence microscopic analysis; assay type: functional; method in brief: as §3
HeLa [7] = assay: Induction of apoptosis in human HeLa cells assessed as increase in cleaved caspase-3 levels at 5 uM after 24 hrs by Western blot analysis; assay type: functional, cell-based
Method in brief: (§4)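 Treated cells lysed in ice-cold Tris-HCl pH 7.5/NaCl/NP-40 buffer with protease inhibitors. Equal protein separated by SDS-PAGE and transferred to nitrocellulose. Blocked in 5% milk in PBST, primary antibodies overnight at 4 °C, secondary 1 h at room temperature, infrared imaging. β-actin probed alongside.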

HeLa [8] = assay: Induction of apoptosis in human HeLa cells assessed as increase in cleaved caspase-9 levels at 5 uM after 24 hrs by Western blot analysis; assay type: functional, cell-based; method in brief: as §4
HeLa [9] = assay: Induction of apoptosis in human HeLa cells assessed as decrease in Bcl-2 levels at 5 uM after 24 hrs by Western blot analysis; assay type: functional, cell-based; method in brief: as §4
HeLa [10] = assay: Induction of apoptosis in human HeLa cells assessed as increase in Bax levels at 5 uM after 24 hrs by Western blot analysis; assay type: functional, cell-based; method in brief: as §4
HeLa [11] = assay: Induction of apoptosis in human HeLa cells assessed as viable cells at 5 uM after 48 hrs by Annexin V-FITC/propidium iodide staining-based flow cytometric analysis (reference value: 74%); assay type: functional; settings: read-out: Activity
HeLa [12] = assay: Induction of apoptosis in human HeLa cells assessed as early apoptotic cells at 5 uM after 48 hrs by Annexin V-FITC/propidium iodide staining-based flow cytometric analysis (reference value: 9.5%); assay type: functional
HeLa [13] = assay: Induction of apoptosis in human HeLa cells assessed as late apoptotic cells at 5 uM after 48 hrs by Annexin V-FITC/propidium iodide staining-based flow cytometric analysis (reference value: 15%); assay type: functional
HeLa [14] = assay: Induction of apoptosis in human HeLa cells assessed as necrotic cells at 5 uM after 48 hrs by Annexin V-FITC/propidium iodide staining-based flow cytometric analysis (reference value: 1.5%); assay type: functional
HeLa [15] = assay: as §1; assay type: cell-based; method in brief: as §2

EC50 [1]: 13 µM
Compound: O=C1/C(=N\O)c2c(Cl)cccc2N1Cc1ccc(Cl)cc1

EC50 [1]: 6 µM
Compound: O=C1/C(=N\O)c2c(Br)cccc2N1Cc1ccc(Cl)cc1

EC50 [1]: 12 µM
Compound: COc1ccc(-c2cccc3c2/C(=N/O)C(=O)N3Cc2ccc(Cl)cc2)cc1

EC50 [1]: 5 µM
Compound: O=C1/C(=N\O)c2c(-c3ccc(C(F)(F)F)cc3)cccc2N1Cc1ccc(Cl)cc1
Activity (HeLa [2]): Tde
Activity (L02): Non-Toxic
inhibition (HeLa [3]): Active
inhibition (HeLa [4]): Active
Activity (HeLa [5]): Active
Activity (HeLa [6]): Active
Activity (HeLa [7]): Active
Activity (HeLa [8]): Active
Activity (HeLa [9]): Active
Activity (HeLa [10]): Active
viability at 5 µM (HeLa [11]): 38%
Activity (HeLa [12]): 30.6%
Activity (HeLa [13]): 29.1%
Activity (HeLa [14]): 2.2%

EC50 [1]: 14 µM
Compound: O=C1/C(=N\O)c2c(I)cccc2N1Cc1ccc(Cl)cc1
inhibition (HeLa [15]): Dose-dependent effect

Source: ChEMBL document CHEMBL4145477, “Inhibitor of the human telomerase reverse trancriptase (hTERT) gene promoter induces cell apoptosis via a mitochondrial-dependent pathway” (Eur J Med Chem, 2018)
